The nature of series [1]: Safety assessments. Format: in vivo, human. The conditions noted are these: concomitant dosing with eliglustat, N = 33. The method in brief: (§1)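 Open-label study in healthy adults. Safety was monitored after a single dose (Day 1), during multiple doses alone (Days 2–8), and during co-dosing (Days 9–15 with the CYP3A/P-gp inhibitor; Days 9–18 with the CYP2D6 inhibitor). Measures: treatment-emergent AEs, clinical labs, vital signs, physical exams, 12-lead ECG, 12 h continuous telemetry. An AE counted as treatment-related if possibly, probably or definitely related to study drug.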

The nature of series [2]: Safety assessments. It is filed as in vivo, human. An outline of the steps: as §1

With `CC(=O)N1CCN(c2ccc(OCC3COC(Cn4ccnc4)(c4ccc(Cl)cc4Cl)O3)cc2)CC1` (stereo not drawn) [ketoconazole], in “Safety assessments [1]”, the “subjects reporting AEs related to ketoconazole” value is 33.3%. Regarding `Fc1ccc([C@@H]2CCNC[C@H]2COc2ccc3c(c2)OCO3)cc1` [paroxetine], the “subjects reporting AEs related to paroxetine” value in “Safety assessments [2]” (concomitant dosing with eliglustat, N = 35) is 71.4%. The “subjects with moderate clinically significant increases in blood pressure” value in “Safety assessments [2]” (concomitant dosing, deemed probably related to paroxetine) amounted to 17.1%.

Source of the values: publication PMC6976987 (Molecular Genetics and Metabolism Reports, 2020).
